Assay [1] deals with Canis familiaris. Nature of the assay: Inhibitory activity when administered intravenously in histamine-stimulated gastric fistula dog at 3 mg/kg, id. The class given is functional. To be noted: Canis lupus familiaris, Stomach, in the assay text read “in” for “when administered intravenously in”. The procedure, abridged: (§1)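 Conscious gastric-fistula dogs fasted 18 h, given 3 mg/kg after a 30-min basal period. Histamine infused at 15 μg/kg per h, with gastric juice collected every 30 min for 4 h. Total acidity found by titration with 0.1 N NaOH to pH 7.0.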

Assay [2] has as its target Potassium-transporting ATPase (Canis familiaris). As to the kind of experiment: In vitro inhibitory activity against H+/K+ ATPase prepared from canine fundic mucosa.
Assay [3] relates to Canis familiaris. Nature of the assay: Inhibitory activity when administered […] in histamine-stimulated gastric fistula dog at 3 mg/kg, id; Lethal at 10 mg/kg, id. As to conditions: Canis lupus familiaris, Stomach. The class given is functional, organism-based. The method, boiled down:
as §1

The term inhibition in vivo denotes the change of the read-out against control, counted positive when it falls. Higher therefore signals a response far below the control. As usually defined, the IC50 is the concentration at which inhibition is half-maximal. Read a high IC50 as lower potency. In the assay on Canis familiaris [1], `Cc1cccc(N)c1C[S+]([O-])c1nc2ccccc2[nH]1` (stereo not given) came in with an inhibition in vivo at 3 mg/kg of 44%. Besides, 0.7 µM corresponded to half-maximal inhibition in assay [2] (IC50).
Regarding `Cc1cc2nc([S+]([O-])Cc3ccccc3N)[nH]c2cc1C` (stereo not given), at 3 mg/kg the inhibition in vivo with Canis familiaris [1] was 44%. The molecule also returned an IC50 in assay [2] of 13.5 µM.
In the case of `Cc1c(Cl)ccc(C[S+]([O-])c2nc3ccccc3[nH]2)c1N` (stereo not given), in assay [2], 6.4 µM corresponded to half-maximal inhibition (IC50).
In turn, `COc1ccc2[nH]c([S+]([O-])Cc3cccc(C)c3N)nc2c1` (stereo not given) registered an inhibition in vivo at 3 mg/kg in the assay on Canis familiaris [1] of 72%. In assay [2], this molecule had a 50% inhibitory concentration (IC50) of 5.4 µM.
As for `CNc1ccccc1C[S+]([O-])c1nc2ccccc2[nH]1` (stereo not given), the inhibition in vivo at 3 mg/kg in the assay with Canis familiaris [1] stood at 21%. Further, the half-inhibitory concentration (IC50) in assay [2] came to 0.6 µM.
In the same order, the values of `CN(C)c1ccccc1C[S+]([O-])c1nc2ccccc2[nH]1` (stereo not given) are 14% and 0.7 µM.
On to `COc1cc(Cl)c(C)c(C[S+]([O-])c2nc3ccccc3[nH]2)c1N` (stereo not given), for which the IC50 in assay [2] came out at 2.7 µM.
The molecule `CCc1cccc(C[S+]([O-])c2nc3ccccc3[nH]2)c1N` (stereo not given) yielded an inhibition in vivo at 3 mg/kg in the assay with Canis familiaris [1] of 21%. The same molecule had an IC50 in assay [2] of 3.9 µM.
The like results for `CC(=O)Nc1ccccc1C[S+]([O-])c1nc2ccccc2[nH]1` (stereo not given) were, in that order, 37% and > 100 µM.
In the assay on Canis familiaris [1], `Nc1ccccc1C[S+]([O-])c1nc2cc(C(F)(F)F)ccc2[nH]1` (stereo not given) had an inhibition in vivo at 3 mg/kg of 37%. Besides, the IC50 in assay [2] came to 4.4 µM.
As for `COc1ccc(N)c(C[S+]([O-])c2nc3ccccc3[nH]2)c1` (stereo not given), the IC50 in assay [2] was 1.6 µM.
Consider `CCOC(=O)c1ccc(N)c(C[S+]([O-])c2nc3ccccc3[nH]2)c1` (stereo not given), for which, in the assay on Canis familiaris [1], the inhibition in vivo at 3 mg/kg came to 7%. Further, in assay [2], the 50% inhibitory concentration (IC50) is > 100 µM.
In the same order, the values of `COc1ccc2[nH]c([S+]([O-])Cc3cc(C)ccc3N)nc2c1` (stereo not given) are 80% and 4.2 µM.
In the same order, the values of `CCc1ccc(N)c(C[S+]([O-])c2nc3ccccc3[nH]2)c1` (stereo not given) are 62% and 2 µM.
The like results for `Cc1ccc(N)c(C[S+]([O-])c2nc3ccccc3[nH]2)c1` (stereo not given) were, in that order, 67% and 2.1 µM.
With `COc1c(C)cc(N)c(C[S+]([O-])c2nc3ccccc3[nH]2)c1C` (stereo not given), the inhibition in vivo at 3 mg/kg in the assay with Canis familiaris [1] was 53%. In assay [2], this molecule showed an IC50 of 0.2 µM.
In the same order, the values of `COc1cccc(C[S+]([O-])c2nc3ccccc3[nH]2)c1N` (stereo not given) are 68% and 9.3 µM.
With `Cc1ccc(C)c(C[S+]([O-])c2nc3cc(C(F)(F)F)ccc3[nH]2)c1N` (stereo not given), the IC50 in assay [2] came to 1.5 µM.
In the case of `Nc1ccccc1C[S+]([O-])c1nc2ccccc2[nH]1` (stereo not given), in the assay with Canis familiaris [1], the inhibition in vivo at 3 mg/kg is 53%. Further, 4.3 µM corresponded to half-maximal inhibition in assay [2] (IC50).
In the same order, the values of `Cc1cccc2[nH]c([S+]([O-])Cc3ccccc3N)nc12` (stereo not given) are 60% and 7.4 µM.
In the same order, the values of `Nc1cc(Cl)ccc1C[S+]([O-])c1nc2ccccc2[nH]1` (stereo not given) are 13% and 24 µM.
Take `Nc1ccc(F)cc1C[S+]([O-])c1nc2ccccc2[nH]1` (stereo not given): the IC50 in assay [2] was 25 µM.
In assay [2], `Cc1cc(Cl)cc(C[S+]([O-])c2nc3ccccc3[nH]2)c1N` (stereo not given) displayed an IC50 of 60 µM.
Regarding `COc1ccc2[nH]c([S+]([O-])Cc3ncc(C)c(OC)c3C)nc2c1` (stereo not given) [OMEPRAZOLE], in the assay with Canis familiaris [1], 3 mg/kg produced 97% inhibition in vivo.
Take `Nc1ccc(Cl)cc1C[S+]([O-])c1nc2ccccc2[nH]1` (stereo not given): 3 mg/kg produced 24% inhibition in vivo in the assay with Canis familiaris [1]. Also, the IC50 in assay [2] was > 100 µM.
Consider `Cc1ccc2nc([S+]([O-])Cc3ccc(C)c(C)c3N)[nH]c2c1` (stereo not given), for which inhibition in assay [2] was half-maximal at 0.7 µM (IC50).
Same read-out and setting: as for `Cc1ccc2[nH]c([S+]([O-])Cc3ccccc3N)nc2c1` (stereo not given), the figure is 7.9 µM.
The same measure, in the same setting: the figure for `CCOC(=O)c1ccc(N)c(C[S+]([O-])c2nc3ccc(OC)cc3[nH]2)c1` (stereo not given) is > 100 µM; for `Cc1cc(N)c(C[S+]([O-])c2nc3ccccc3[nH]2)c(C)c1C` (stereo not given) it is 10 µM.
With `[O-][S+](Cc1ccccn1)c1nc2ccccc2[nH]1` (stereo not given) [TIMOPRAZOLE], the inhibition in vivo at 3 mg/kg in the assay on Canis familiaris [1] came out at 68%.
With `CCOc1ccc2[nH]c([S+]([O-])Cc3cc(C)ccc3N)nc2c1` (stereo not given), the midpoint of inhibition in assay [2], the IC50, lay at 5.3 µM.
Same read-out and setting: as for `COc1cccc(C[S+]([O-])c2nc3cc(C(F)(F)F)ccc3[nH]2)c1N` (stereo not given), the figure is 8.5 µM; as for `Cc1ccc(C)c(C[S+]([O-])c2nc3ccccc3[nH]2)c1N` (stereo not given), 0.8 µM.
In assay [2], `COc1cc2nc([S+]([O-])Cc3ccccc3N)[nH]c2cc1OC` (stereo not given) registered an IC50 of 120 µM.
On to `Cc1cc(C)c(N)c(C[S+]([O-])c2nc3ccccc3[nH]2)c1` (stereo not given), for which the inhibition entry with Canis familiaris [3] is on record as “Lethal at 10mg/kg,id”. In assay [2], this molecule displayed an IC50 of 0.8 µM.
In the assay with Canis familiaris [1], `CCCCc1ccc(N)c(C[S+]([O-])c2nc3ccccc3[nH]2)c1` (stereo not given) had an inhibition in vivo at 3 mg/kg of 19%. Moreover, the IC50 in assay [2] was 2.6 µM.
The like results for `COc1ccc2[nH]c([S+]([O-])Cc3c(N)cc(C)c(OC)c3C)nc2c1` (stereo not given) were, in that order, 31% and 2.1 µM.
Regarding `CCOc1ccc2[nH]c([S+]([O-])Cc3ccccc3N)nc2c1` (stereo not given), the IC50 in assay [2] amounted to 24 µM. This counts as double-digit micromolar.
Consider `COc1ccc2[nH]c([S+]([O-])Cc3ccccc3N)nc2c1` (stereo not given), for which the inhibition in vivo at 3 mg/kg with Canis familiaris [1] is 78%. Also, half-maximal inhibition in assay [2] (IC50) was put at 11 µM.
Consider `Nc1ccccc1C[S+]([O-])c1nc2cc(Cl)ccc2[nH]1` (stereo not given), for which the IC50 in assay [2] worked out at 12 µM. That is a double-digit micromolar value.
Consider `Nc1ccc(C(F)(F)F)cc1C[S+]([O-])c1nc2ccccc2[nH]1` (stereo not given), for which the inhibition in vivo at 3 mg/kg in the assay with Canis familiaris [1] was found to be 16%. The IC50 in assay [2] was > 100 µM.
In the same order, the values of `Cc1cccc(C[S+]([O-])c2nc3ccccc3[nH]2)c1N` (stereo not given) are 44% and 3.2 µM.
In the same order, the values of `Cc1ccc(C[S+]([O-])c2nc3ccccc3[nH]2)c(N)c1C` (stereo not given) are 79% and 0.6 µM.
In the same order, the values of `COC(=O)c1cccc(C[S+]([O-])c2nc3ccccc3[nH]2)c1N` (stereo not given) are 28% and > 100 µM.

The values are drawn from ChEMBL document CHEMBL1124135, “Substituted 2-[(2-benzimidazolylsulfinyl)methyl]anilines as potential inhibitors of H+/K+ ATPase” (J Med Chem, 1988).
